Assay results published in BindingDB's records for doi:10.1016/j.bmc.2013.04.054 (Northwestern University, 2013).

Target: Voltage-dependent L-type calcium channel subunit alpha-1C (Oryctolagus cuniculus, UniProt P15381)
Test: Antagonist activity at rabbit voltage-dependent L-type calcium channel Cav1.2alpha-1C expressed in HEK293 cells by FLIPR assay
How it was run: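 HEK293 lines stably expressing rat CaV1.3α1D or rabbit CaV1.2α1C, with rat CaVβ3 and rat CaVα2δ-1 cDNAs used in construction. Calcium influx was read by Fluo-8 fluorescence on a FLIPR Tetra. […] The selectivity ratio is CaV1.3 IC50 over CaV1.2 IC50.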

Voltage-dependent L-type calcium channel subunit alpha-1C, sequence (P15381 whole entry): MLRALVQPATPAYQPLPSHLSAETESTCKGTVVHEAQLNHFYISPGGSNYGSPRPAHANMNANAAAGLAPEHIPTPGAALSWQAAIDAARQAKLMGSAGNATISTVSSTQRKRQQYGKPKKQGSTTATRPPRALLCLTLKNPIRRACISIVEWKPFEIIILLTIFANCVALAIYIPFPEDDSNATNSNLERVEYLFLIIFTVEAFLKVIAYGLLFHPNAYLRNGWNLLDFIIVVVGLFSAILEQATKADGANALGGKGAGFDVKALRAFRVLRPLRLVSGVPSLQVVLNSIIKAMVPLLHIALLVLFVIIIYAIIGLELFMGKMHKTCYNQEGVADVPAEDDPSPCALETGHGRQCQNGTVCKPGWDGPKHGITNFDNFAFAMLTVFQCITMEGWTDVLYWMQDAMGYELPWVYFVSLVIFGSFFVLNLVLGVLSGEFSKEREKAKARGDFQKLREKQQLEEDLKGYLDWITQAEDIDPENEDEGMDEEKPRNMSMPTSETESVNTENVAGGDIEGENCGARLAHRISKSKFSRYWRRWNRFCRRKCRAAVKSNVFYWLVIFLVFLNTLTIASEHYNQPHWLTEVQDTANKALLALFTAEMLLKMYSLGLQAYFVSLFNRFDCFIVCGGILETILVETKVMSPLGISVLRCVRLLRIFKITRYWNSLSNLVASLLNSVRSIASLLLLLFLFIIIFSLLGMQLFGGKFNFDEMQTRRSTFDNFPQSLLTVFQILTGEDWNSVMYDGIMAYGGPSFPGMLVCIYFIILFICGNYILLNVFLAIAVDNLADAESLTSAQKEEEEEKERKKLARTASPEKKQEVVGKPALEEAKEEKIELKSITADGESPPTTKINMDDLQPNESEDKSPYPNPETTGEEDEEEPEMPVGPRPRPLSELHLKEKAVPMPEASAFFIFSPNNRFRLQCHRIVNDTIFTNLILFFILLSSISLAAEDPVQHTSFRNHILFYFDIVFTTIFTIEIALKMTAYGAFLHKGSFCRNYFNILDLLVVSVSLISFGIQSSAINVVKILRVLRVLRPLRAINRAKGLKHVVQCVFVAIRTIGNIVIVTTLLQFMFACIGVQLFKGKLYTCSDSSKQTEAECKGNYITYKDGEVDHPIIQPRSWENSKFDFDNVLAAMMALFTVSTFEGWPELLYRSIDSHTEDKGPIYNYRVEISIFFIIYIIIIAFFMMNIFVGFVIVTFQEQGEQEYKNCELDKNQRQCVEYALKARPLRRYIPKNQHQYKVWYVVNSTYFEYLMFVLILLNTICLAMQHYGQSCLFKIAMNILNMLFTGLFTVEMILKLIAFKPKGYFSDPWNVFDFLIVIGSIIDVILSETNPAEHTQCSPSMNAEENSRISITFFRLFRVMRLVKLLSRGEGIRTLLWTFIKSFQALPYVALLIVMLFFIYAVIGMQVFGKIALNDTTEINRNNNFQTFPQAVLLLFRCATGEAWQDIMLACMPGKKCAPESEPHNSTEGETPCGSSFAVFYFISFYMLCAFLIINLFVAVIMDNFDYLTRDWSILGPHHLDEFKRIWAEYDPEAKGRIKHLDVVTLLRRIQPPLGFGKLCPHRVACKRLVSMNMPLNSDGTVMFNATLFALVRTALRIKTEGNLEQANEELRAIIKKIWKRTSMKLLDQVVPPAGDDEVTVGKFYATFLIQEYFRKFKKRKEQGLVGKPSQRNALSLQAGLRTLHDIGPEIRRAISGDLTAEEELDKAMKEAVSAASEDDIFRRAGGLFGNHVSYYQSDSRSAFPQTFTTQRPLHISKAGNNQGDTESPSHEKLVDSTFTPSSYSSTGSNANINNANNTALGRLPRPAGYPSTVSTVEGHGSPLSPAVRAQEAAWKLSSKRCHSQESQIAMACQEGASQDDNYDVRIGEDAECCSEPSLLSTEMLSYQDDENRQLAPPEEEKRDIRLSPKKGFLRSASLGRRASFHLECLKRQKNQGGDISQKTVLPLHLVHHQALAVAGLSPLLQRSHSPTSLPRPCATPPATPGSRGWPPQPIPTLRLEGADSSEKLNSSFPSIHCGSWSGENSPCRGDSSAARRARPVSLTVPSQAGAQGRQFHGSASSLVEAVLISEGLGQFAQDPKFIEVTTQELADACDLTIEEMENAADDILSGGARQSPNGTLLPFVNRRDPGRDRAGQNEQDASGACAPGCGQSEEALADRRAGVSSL

Structure (SMILES) | IC50
COC(=O)N1C(=O)N=C(C)C(C(=O)OC(C)C)[C@@H]1c1cccc([N+](=O)[O-])c1 (some centres not stated) | 2480 nM
COC(=O)C1C(C)=NC(=O)N(C(=O)OC(C)C)C1c1cccc([N+](=O)[O-])c1 (configuration not stated) | 2480 nM
